{"data": "Published values gathered from unrelated publications", "target": "Ephrin type-B receptor 2 (EPHB2, Homo sapiens, UniProt P29323)", "Sequence (P29323 19-1055, as in one of the studies)": "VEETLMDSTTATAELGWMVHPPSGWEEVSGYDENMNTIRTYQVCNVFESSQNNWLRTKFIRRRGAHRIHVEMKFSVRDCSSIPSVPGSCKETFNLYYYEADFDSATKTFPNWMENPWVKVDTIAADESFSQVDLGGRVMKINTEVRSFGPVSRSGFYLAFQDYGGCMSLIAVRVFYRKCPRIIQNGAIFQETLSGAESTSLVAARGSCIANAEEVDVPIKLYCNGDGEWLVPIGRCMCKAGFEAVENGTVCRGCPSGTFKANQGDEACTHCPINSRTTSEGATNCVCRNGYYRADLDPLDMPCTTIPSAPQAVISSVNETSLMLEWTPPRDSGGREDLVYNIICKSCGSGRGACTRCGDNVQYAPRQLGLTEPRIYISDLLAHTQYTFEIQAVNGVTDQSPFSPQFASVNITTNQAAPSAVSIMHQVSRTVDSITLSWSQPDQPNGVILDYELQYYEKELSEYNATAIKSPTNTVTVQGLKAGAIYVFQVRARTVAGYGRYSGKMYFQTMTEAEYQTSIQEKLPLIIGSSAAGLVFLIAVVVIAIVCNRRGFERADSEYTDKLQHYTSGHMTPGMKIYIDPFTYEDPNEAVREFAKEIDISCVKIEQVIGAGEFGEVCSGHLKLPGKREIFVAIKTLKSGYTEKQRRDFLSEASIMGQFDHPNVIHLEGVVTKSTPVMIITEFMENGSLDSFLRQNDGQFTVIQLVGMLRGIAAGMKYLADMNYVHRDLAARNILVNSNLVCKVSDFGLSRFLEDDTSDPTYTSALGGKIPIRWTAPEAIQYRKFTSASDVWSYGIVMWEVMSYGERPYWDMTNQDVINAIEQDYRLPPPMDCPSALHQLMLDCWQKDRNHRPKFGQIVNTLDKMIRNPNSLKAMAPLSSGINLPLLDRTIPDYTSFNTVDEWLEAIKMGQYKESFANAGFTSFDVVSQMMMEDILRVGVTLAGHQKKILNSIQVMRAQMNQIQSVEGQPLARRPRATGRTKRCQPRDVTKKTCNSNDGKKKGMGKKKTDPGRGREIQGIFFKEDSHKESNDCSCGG", "note": "Protocols differ between the studies behind these lines."}
{"Structure (SMILES)": "C[C@H]1CC[C@H](n2c3cnccc3c3cnc(Nc4ccc5c(n4)CCN(C(=O)CO)C5)nc32)CC1", "assay": "cell-free assay, competition with immobilised ligand", "setting": "1 µM", "quantity": "remaining binding", "value": "100%"}
{"Structure (SMILES)": "Cc1cc(O)c(-c2ccc([C@@H](C)CN(C)C)cc2)c2c1[nH]c(=O)c1sccc12", "assay": "cell-free assay, inhibitor", "setting": "0.1 µM", "quantity": "inhibition", "value": "0.144%"}
{"Structure (SMILES)": "CO[C@@H]1[C@H](N(C)C(=O)c2ccccc2)C[C@H]2O[C@]1(C)n1c3ccccc3c3c4c(c5c6ccccc6n2c5c31)C(=O)NC4", "assay": "enzyme activity, inhibitor", "setting": "1 µM", "quantity": "inhibition", "value": "0%"}
{"Structure (SMILES)": "Cc1ccc(NC(=O)c2ccnc(C(F)(F)F)c2)cc1-c1cc(OCCO)nc(N2CCOCC2)c1", "assay": "binding, competition with immobilised ligand", "setting": "1 µM", "quantity": "remaining binding", "value": "85%"}
{"Structure (SMILES)": "C1=C/COCc2cc(ccc2OCCN2CCCC2)Nc2nccc(n2)-c2cccc(c2)COC/1", "assay": "binding", "setting": "0.1 µM", "quantity": "remaining binding", "value": "88%"}
{"Structure (SMILES)": "CCCCC(=O)Nc1ccc(-c2ccc3ncn(CCC)c(=O)c3c2)cn1", "assay": "binding, competition with immobilised ligand", "setting": "0.5 µM", "quantity": "remaining binding", "value": "100%"}
{"Structure (SMILES)": "CC#CC(=O)N1CCC[C@H]1c1nc(-c2ccc(C(=O)Nc3ccccn3)cc2)c2c(N)nccn12", "assay": "enzyme activity, inhibitor", "setting": "1 µM", "quantity": "inhibition", "value": "6%"}
{"Structure (SMILES)": "CC(C)S(=O)(=O)c1ccc2nccc(Nc3ccc4sc(C5CCCC5)nc4c3)c2c1", "assay": "enzyme activity, inhibitor", "setting": "1 µM", "quantity": "activity vs control", "value": "109%"}
